From ChEMBL document CHEMBL3227926, “2-Mercaptoacetamidines as gastric antisecretory agents” (J Med Chem, 1979)

Experiments:
Canis familiaris [1] = assay: Inhibition of gastrin tetrapeptide-induced gastric secretion in beagle dog at 16 mg/kg administered directly into stomach via gastric cannula measured after 2 hrs of stimulation; format: functional; settings: Canis lupus familiaris
Method in brief: (§1)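 Conscious female beagles (5-9 kg) with chronic gastric fistula. Dose in 50 mL 1% methylcellulose was put into the stomach via the cannula 1 h before gastrin tetrapeptide 64 µg/kg sc (from 640 µg/mL in 30% Me2SO); controls got vehicle. Juice was collected for 2 h. Volume was measured, titratable acid obtained by titration to pH 7 with 0.01 N NaOH, and total acid taken as volume × concentration.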

Canis familiaris [2] = assay: Inhibition of gastrin tetrapeptide-induced gastric secretion in beagle dog at 8 mg/kg administered directly into stomach via gastric cannula measured after 2 hrs of stimulation; format: functional; settings: Canis lupus familiaris; method in brief: as §1
Canis familiaris [3] = assay: Toxicity in beagle dog assessed as tachycardia administered directly into stomach via gastric cannula; format: organism-based, Canis lupus familiaris; settings: in vivo, other
Canis familiaris [4] = assay: Toxicity in beagle dog assessed as emesis administered directly into stomach via gastric cannula; format: organism-based, Canis lupus familiaris; settings: in vivo, other
Canis familiaris [5] = assay: Toxicity in beagle dog assessed as gastric bleeding administered directly into stomach via gastric cannula; format: organism-based, Canis lupus familiaris; settings: in vivo, other

Row | SMILES | inhibition in vivo at 16 mg/kg (Canis familiaris [1]) [%] | inhibition in vivo at 8 mg/kg (Canis familiaris [2]) [%] | Activity (Canis familiaris [3]) | Activity (Canis familiaris [4]) | Activity (Canis familiaris [5])
1 | Cl.N=C(CSSCC(=N)NCC12CC3CC(CC(C3)C1)C2)NCC12CC3CC(CC(C3)C1)C2 | 80 | 62 | Toxic | Toxic | Toxic
2 | Cl.N=C(CS)N1CCOCC1 | 23 | 2 | Toxic | Toxic | Toxic
3 | Cl.N=C(CS)NC12CC3CC(CC(C3)C1)C2 | 86 | 61 | Toxic | Toxic | Toxic
4 | Cl.N=C(CS)NC1C2CC3CC(C2)CC1C3 (configuration not stated) | 85 |  | Toxic | Toxic | Toxic
5 | Cl.N=C(CS)NCC1C2CC3CC(C2)CC1C3 (configuration not stated) |  | 67 | Toxic | Toxic | Toxic
6 | Cl.N=C(CS)NCCCCCC12CC3CC(CC(C3)C1)C2 |  | 9 | Toxic | Toxic | Toxic
7 | Cl.N=C(N)CS |  | 89 | Toxic | Toxic | Toxic
8 | CC(C)NC(=N)CS.Cl |  | 58 | Toxic | Toxic | Toxic
9 | Cl.N=C(CS)NCC1CCCCC1 |  | 86 | Toxic | Toxic | Toxic
10 | Cl.N=C(CS)NCC12CCCC(CCC1)C2 | 23 | 67 | Toxic | Toxic | Toxic
11 | Cl.N=C(CS)NCC1CC2C3CCC(C3)C2C1 (configuration not stated) |  | 70 | Toxic | Toxic | Toxic
12 | Cl.N=C(CS)NCC12CCC(C(=O)O)(CC1)CC2 |  | 0 | Toxic | Toxic | Toxic
13 | Cl.N=C(CS)NCc1ccncc1 |  | 85 | Toxic | Toxic | Toxic
14 | Cl.N=C(CS)NCc1ccccn1 |  | 82 | Toxic | Toxic | Toxic
15 | Cl.N=C(CS)NC/C=C/c1ccccc1 |  | 53 | Toxic | Toxic | Toxic
16 | Cl.N=C(CS)NCC(c1ccccc1)c1ccccc1 | 60 | 0 | Toxic | Toxic | Toxic
17 | Cl.N=C(CS)NC(c1ccccc1)c1ccccc1 | 82 |  | Toxic | Toxic | Toxic
18 | Cl.N=C(CS)NC(c1ccccc1)c1ccc(Cl)cc1 (configuration not stated) | 87 |  | Toxic | Toxic | Toxic
19 | Cl.N=C(CS)NC(Cc1ccccc1)c1ccccc1 (configuration not stated) | 84 |  | Toxic | Toxic | Toxic
20 | Cl.N=C(CS)NC1Cc2ccccc2C1 | 100 |  | Toxic | Toxic | Toxic
21 | Cl.N=C(CS)NC1CCc2ccccc21 (configuration not stated) | 85 | 20 | Toxic | Toxic | Toxic

Row | SMILES | inhibition in vivo at 16 mg/kg (Canis familiaris [1]) [%] | inhibition in vivo at 8 mg/kg (Canis familiaris [2]) [%] | Activity (Canis familiaris [3]) | Activity (Canis familiaris [4]) | Activity (Canis familiaris [5])
22 | Cl.N=C(CS)NC1c2ccccc2-c2ccccc21 | 0 |  | Toxic | Toxic | Toxic
23 | Cl.N=C(CS)Nc1ccccc1 | 0 |  | Toxic | Toxic | Toxic
24 | Cl.N=C(CS)Nc1cccc2ccccc12 | 64 |  | Toxic | Toxic | Toxic
25 | Cl.N=C(CS)Nc1cccc2c1CCCC2 | 14 |  | Toxic | Toxic | Toxic
26 | CN(Cc1ccccc1)C(=N)CS.Cl | 0 |  | Toxic | Toxic | Toxic
27 | Cl.N=C(CS)N1CC2CCC(CC2)C1 | 92 |  | Toxic | Toxic | Toxic
28 | O=C(CS)NCc1ccccc1 |  | 0 | Toxic | Toxic | Toxic
29 | O=C(CS)NC1CCCCC1 |  | 0 | Toxic | Toxic | Toxic
30 | O=C(CS)NC12CC3CC(CC(C3)C1)C2 | 58 |  | Toxic | Toxic | Toxic
31 | CC(S)C(=N)NCC(C)(C)C.Cl (configuration not stated) | 28 | 0 | Toxic | Toxic | Toxic
32 | CC(C)(C)CNC(=N)CCCS.Cl |  | 11 | Toxic | Toxic | Toxic
33 | CC(C)(C)CNC(=N)CCSSCCC(=N)NCC(C)(C)C.Cl | 75 | 21 | Toxic | Toxic | Toxic
34 | Cl.N=C(CCSSCCC(=N)NCc1ccccc1)NCc1ccccc1 | 42 |  | Toxic | Toxic | Toxic
35 | CC(C)(C)CNC(=N)CO.Cl | 61 | 22 | Toxic | Toxic | Toxic
36 | Cl.N=C(CO)NCc1ccccc1 | 0 |  | Toxic | Toxic | Toxic
37 | CC(=N)NCc1ccccc1.Cl | 19 |  | Toxic | Toxic | Toxic
38 | CC(=N)NC1CCCCC1 | 0 |  | Toxic | Toxic | Toxic
39 | Cl.N=C(CS)N[C@@H]1C[C@H]2CC[C@H]1C2 (relative stereo) |  | 94 | Toxic | Toxic | Toxic
40 | CSCC(=N)NC[C@@H]1C[C@H]2CC[C@H]1C2 (relative stereo) |  | 35 | Toxic | Toxic | Toxic
41 | Cl.N=C(CS)NC[C@@H]1C[C@H]2CC[C@H]1C2 (relative stereo; 15) |  |  | Toxic | Toxic | Toxic
